B1: tRNA (parent)
chain: GUUCCGUUGGCGUAAUGGUAACGCGUCUCCCUCCUAAGGAGAAGACUGCGGGUUCGAGUCCCGUACGGAACG

Fewer inactive variants are shown than the library holds.

In this series the parent is B1. The experiment in a line: yeast fitness relative to wild type (ratio to wild type); higher = fitter; tRNA-Arg(CCU), competitive growth, 37 C, YPD. The procedure, abridged:
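Changes in genotype frequencies gave Darwinian fitness relative to wild type. Frequencies were read by 100-nucleotide paired-end sequencing of gene amplicons before and after pooled Saccharomyces cerevisiae strains, carrying tRNA-Arg(CCU) gene variants at the native locus, were competed in YPD at 37°C for 24 hours in six replicates. A genotype was kept only with ≥ 100 starting reads, and estimates < 0.5 were set to 0.5.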
With GUUCCGUUGGCGUAAUGGUUACGCCUCUCCCUCCUAAGGAGAAGACAGCGGGUUCGAGUGCCGUACGGAACG [A20U G25C U47A C60G], the yeast fitness is no more than 0.5.

Regarding GUUCCGUUGGCGUAAUGGUUACGCGUCUCCCUCCUAACGAGAAGACUGCGGGUUCGAGUCCCGUACGGAACG [A20U G38C], the yeast fitness was found to be 0.775.

GUUCCGUUGGCGUAAUGGUUACGCGUCUCCCUCCUAAAGAGAAGACUGCGGGUUCGAGUCCCGUACGGAACG [A20U G38A]: the yeast fitness came to 0.69.

For the variant GUUCCGUUGGCGUAAUGGUUACGCGUCUCCCUCCUAAAGAGAAGACUGCGGGUUCGAGUCCCGUACGGAGCG [A20U G38A A70G], the yeast fitness turned out to be 0.516.

As to GUUCCGUUGGCGUAAUGGUUACGCGUCUCCCUCCUAAAGAGAAGACUGAGGGUUCGAGUGCCGUACGGAACG [A20U G38A C49A C60G], the yeast fitness was no more than 0.5.

Take GUUCCGUUGGCGUAAUGGUUACGCAUCUCCCUCCUAAGGAGAAGACUGCGGGUUCGAGUCCCGUACGGCACG [A20U G25A A69C]: the yeast fitness amounted to 0.963.

On to GUUCCGUUGGCGUAAUGGUUACGCGUCUCCCUCCUAAGGAGAAGACUGCGGGUUCGAGUCCUGUACGGAACG [A20U C62U], for which the yeast fitness turned out to be 1.02.

In the case of GUUCCGUUGGCGUAAUGGUUACACGUCUCCCUCAUUAGGAGAAGACUGCGGGUUCGAGUCCCGUACGGAACG [A20U G23A C34A A36U], the yeast fitness was no more than 0.5.

For the variant GUUCCGUUGGCGUAAUGGUUACGCAUUUCCCUCCUAAGGAGAAGACUGCGGGUUCGAGUCCCGUACGGAACG [A20U G25A C27U], the yeast fitness is 0.595.

Take GUUCCGUUGGCGUAAUGGUUACACGUCUCCUUCCUAAGAAGAAGACUGCGGGUUCAAGUCCCGUACGGAACG [A20U G23A C31U G39A G56A]: the yeast fitness was no more than 0.5.

On to GUUCCGUUGGCGUAAUGGUUACGCGUCUCCCUCCUAAGCAGAAGACUGCGGGUUGGAGUCCCGUACGGAACG [A20U G39C C55G], for which the yeast fitness was no more than 0.5.

As for GUUCCGUUGGCGUAAUGGUUACACGUCUCCCUCCUAAGGAGAAGACUGCGGGUUCGAGUCCCGUACGGAACG [A20U G23A], the yeast fitness is 0.822.

As to GUUCCGUUGGCGUAAUGGUUACGCGUCUCCCUCCUAAAGAGAAGACUGCGGGUUCGAGUCCCGUACCGAACG [A20U G38A G67C], the yeast fitness was no more than 0.5.

On to GUUCCGUUGGCGUAAUGGUUACCCGUCUCCCUCCUAAGGAGAAGUCUGCGGGUUCGAAUCCCGUACGGACCG [A20U G23C A45U G58A A70C], for which the yeast fitness is no more than 0.5.

With GUUCCGUUGGCGUAAUGGUUACGCCUCUCCCUCCUAAGGAGAAGACUGCGGGUUCGAGUGCCGUACGGAACG [A20U G25C C60G], the yeast fitness turned out to be 0.676.

Regarding GUUCCGUUGGCGUAAUGGUUACGCGUCUCCCUCCUAAGAAGAAGACUGCGAGUGCGAGUCCCGUCCGGACCG [A20U G39A G51A U54G A65C A70C], the yeast fitness turned out to be 0.554.

Consider GUUCCGUUGGCGUAAUGGUUACACGUUUCCCUCCUAAGGAGAAGACUGCGGGUUCGAGUCCCGUGCGCAACG [A20U G23A C27U A65G G68C], for which the yeast fitness is no more than 0.5.

Consider GUUCCGUUGGCGUAAUGGUUACGCGUCUCCCUCCUAACGAGAAGACUGCGGGUUCGAGUCCCGUGUGGAACG [A20U G38C A65G C66U], for which the yeast fitness was no more than 0.5.

GUUCCGUUGGCGUAAUGGUUACGCGUCUCCCUCCUAAGAAGAAGACUGCGCGUUGGAGUCCCGUACGGAACG [A20U G39A G51C C55G]: the yeast fitness was no more than 0.5.

Turning to GUUCCGUUGGCGUAAUGGUUACACGUCUCCCUCCUAAGGAGAAGACUGCGGGUUCGAGUCUCGUACGGAACG [A20U G23A C61U], the yeast fitness came to 0.561.

As to GUUCCGUUGGCGUAAUGGUUACGCAUCUCCCUCCUAAGGAGAAGACUGCGGGUUCGAGUCCCAUACGGAACG [A20U G25A G63A], the yeast fitness turned out to be 0.716.

With GUUCCGUUGGCGUAAUGGUUACGCGUCUCCCUCCUAAGGAAAAGACUGCGGGUUCGAGUCCCGUACGGAACG [A20U G41A], the yeast fitness worked out at 0.867.

Consider GUUCCGUUGGCGUAAUGGUUACACGUCUCCCUCCUAAGGAGAAGACUGCGGGUUCGAGUCCCGUGCGCAACG [A20U G23A A65G G68C], for which the yeast fitness was found to be 0.513.

In the case of GUUCCGUUGGCGUAAUGGUUACGCGUCUCCCUCCUAAGGAGAAGACUGCGGGUUCGAGUCCUGUACGGAUCG [A20U C62U A70U], the yeast fitness was 0.65.

On to GUUCCGUUGGCGUAAUGGUUACGCGUCUCCCUCCUAAGGAGAAGACUGCGGGUUCGAGUCCGCUACGGAACG [A20U C62G G63C], for which the yeast fitness was determined as 0.601.

With GUUCCGUUGGCGUAAUGGUUACGCAUCUCCCUCCUAAGGAGAAGACUGCGGGUUCGAGUACCGUUCGGAGCG [A20U G25A C60A A65U A70G], the yeast fitness was no more than 0.5.

Take GUUCCGUUGGCGUAAUGGUUACGCAUCUCCCUCCUAAGGAGAAGACUGCGGGUUCGAGUCCCGUACGGAACG [A20U G25A]: the yeast fitness amounted to 1.03.

Regarding GUUCCGUUGGCGUAAUGGUUACGCGUCUCCCUCCUAAGGAGAAGACUGCGGGUUCGAGUCCCGUAUGGAACG [A20U C66U], the yeast fitness amounted to 0.8.

For GUUCCGUUGGCGUAAUGGUUACGCGUCUCCCUCCUAAAGAGAAGAAUGCGGGUUCGAGUCCCGUACGGAACG [A20U G38A C46A], the yeast fitness is 0.541.

With GUUCCGUUGGCGUAAUGGUUACACGUCUCCCUCCUAAGGAGAAGACUGCGGGUUCAAGUCCCGUACGGCACG [A20U G23A G56A A69C], the yeast fitness was no more than 0.5.

Turning to GUUCCGUUGGCGUAAUGGUUACGCGUCUCCCUCCUAACGAGAAGACUGCGGGUUCGAGUCGCGUACGGGACG [A20U G38C C61G A69G], the yeast fitness is no more than 0.5.

Regarding GUUCCGUUGGCGUAAUGGUUACGCGUCUCCCUCCUAAAGAGAAGACUGCGGGUUUGAGUCCCGUGCGGAACG [A20U G38A C55U A65G], the yeast fitness was no more than 0.5.

In the case of GUUCCGUUGGCGUAAUGGUUACACGUCUCCCUCCUAAGGAGAAGACUGCGGGUUCGCGUCCCGUACGGAACG [A20U G23A A57C], the yeast fitness was no more than 0.5.

For GUUCCGUUGGCGUAAUGGUUACACGUCCCCUUCCUAAGAAGAAGACUGCGGGUUCAAGUCCCGUACGGAACG [A20U G23A U28C C31U G39A G56A], the yeast fitness was no more than 0.5.

Take GUUCCGUUGGCGUAAUGGUUACGCGUCUCCCUCCUAAGGACAAGACUGCGGGUUCCAGUCCCGUACGCAACG [A20U G41C G56C G68C]: the yeast fitness was no more than 0.5.

In the case of GUUCCGUUGGCGUAAUGGUUACACGUCUCCCUCCUAAGGAGAAGACUGCGGGUUCGAGUCCCGUACGAUUCG [A20U G23A G68A A69U A70U], the yeast fitness was no more than 0.5.

With GUUCCGUUGGCGUAAUGGUUACGCGUCUCCCUCCUAAGCAGAAGACUCCGGCAUCGAGUCCCGUACGGAACG [A20U G39C G48C G52C U53A], the yeast fitness was no more than 0.5.

Turning to GUUCCGUUGGCGUAAUGGUUACGCAUCUCCCUCCUAAGGAGAAGACUGCGGGUUCGAGUCCCGUAUGGAACG [A20U G25A C66U], the yeast fitness worked out at 0.761.

Values taken from the RNAGym collection of RNA variant scans (doi:10.1126/science.aae0568).
